The values that follow come from ChEMBL document CHEMBL3576822 (J Med Chem, 2015).

Each structure is given as a SMILES string. Non-standard residues stand in square brackets, D forms with d. Residues, ends and D or L forms follow the SMILES beside them. ξ: configuration not given here. ξDap = NCC(N)C(=O)O Where only a bound is given, the exact number is not on record here.

The target in assay [1] is T1, Growth hormone secretagogue receptor type 1 (Homo sapiens, UniProt Q92847). As to the kind of experiment: Inverse agonist activity at human GHSR1a receptor expressed in COS-7 cells assessed as inositol phosphate accumulation after 2 hrs by anion exchange chromatography relative to control. The format is functional, cell-based.
Assay [2] addresses T2, Neuropeptide Y receptor type 1 (Homo sapiens) (UniProt P25929).
T2 sequence (whole entry): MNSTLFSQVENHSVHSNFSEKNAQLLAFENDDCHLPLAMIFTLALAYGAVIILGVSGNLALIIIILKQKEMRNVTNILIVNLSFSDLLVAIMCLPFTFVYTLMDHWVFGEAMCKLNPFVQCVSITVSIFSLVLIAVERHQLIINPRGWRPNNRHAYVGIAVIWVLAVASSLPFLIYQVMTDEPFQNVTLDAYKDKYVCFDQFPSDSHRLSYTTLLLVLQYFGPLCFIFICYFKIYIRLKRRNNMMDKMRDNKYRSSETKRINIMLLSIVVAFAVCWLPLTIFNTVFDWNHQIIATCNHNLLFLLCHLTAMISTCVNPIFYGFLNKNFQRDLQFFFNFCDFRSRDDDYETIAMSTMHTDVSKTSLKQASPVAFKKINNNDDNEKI
Kind of assay: Agonist activity at human neuropeptide Y Y1 receptor expressed in COS-7 cells cotransfected with chimeric Gi/q protein assessed as inositol phosphate accumulation at 1 uM after 2 hrs by anion exchange chromatography. The assay is classed as functional, cell-based. A digest of the protocol: (§1)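 COS-7 cells stably co-expressing the corresponding human Y receptor plus a chimeric Gi/q protein; single high concentration tested in inositol phosphate accumulation; response as % of NPY response at each receptor; SEM over two biological replicates.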

For assay [3], the target named is T3, Neuropeptide Y receptor type 2 (Homo sapiens) (UniProt P49146).
T3 sequence (whole entry): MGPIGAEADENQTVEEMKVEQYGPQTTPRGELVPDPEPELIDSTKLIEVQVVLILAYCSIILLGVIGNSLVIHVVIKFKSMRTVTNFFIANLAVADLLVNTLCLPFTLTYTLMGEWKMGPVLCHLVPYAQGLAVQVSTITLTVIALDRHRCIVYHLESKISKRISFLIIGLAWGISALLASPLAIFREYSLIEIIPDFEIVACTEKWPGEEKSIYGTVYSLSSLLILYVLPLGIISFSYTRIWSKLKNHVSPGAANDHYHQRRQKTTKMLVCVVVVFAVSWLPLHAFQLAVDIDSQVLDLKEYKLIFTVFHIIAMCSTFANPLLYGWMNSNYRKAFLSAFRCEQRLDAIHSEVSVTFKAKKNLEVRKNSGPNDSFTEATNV
Kind of assay: Agonist activity at human neuropeptide Y Y2 receptor expressed in COS-7 cells cotransfected with chimeric Gi/q protein assessed as inositol phosphate accumulation after 2 hrs by anion exchange chromatography relative to control. The format is functional, cell-based. A digest of the protocol: (§2)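 Inositol phosphate turnover in COS-7 cells stably co-expressing human Y2 receptor and chimeric Gi/q protein; concentration-response curves, responses as % of maximum Y2 activity; SEM over two biological replicates.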

Assay [4] addresses Neuropeptide Y receptor type 4 (Homo sapiens) (UniProt P50391). As to the kind of experiment: Agonist activity at human neuropeptide Y Y4 receptor expressed in COS-7 cells cotransfected with chimeric Gi/q protein assessed as inositol phosphate accumulation at 1 uM after 2 hrs by anion exchange chromatography. The format is functional, cell-based. The method in brief: as §1
For assay [5], the target named is T4, Neuropeptide Y receptor type 5 (Homo sapiens) (UniProt Q15761).
T4 sequence (whole entry): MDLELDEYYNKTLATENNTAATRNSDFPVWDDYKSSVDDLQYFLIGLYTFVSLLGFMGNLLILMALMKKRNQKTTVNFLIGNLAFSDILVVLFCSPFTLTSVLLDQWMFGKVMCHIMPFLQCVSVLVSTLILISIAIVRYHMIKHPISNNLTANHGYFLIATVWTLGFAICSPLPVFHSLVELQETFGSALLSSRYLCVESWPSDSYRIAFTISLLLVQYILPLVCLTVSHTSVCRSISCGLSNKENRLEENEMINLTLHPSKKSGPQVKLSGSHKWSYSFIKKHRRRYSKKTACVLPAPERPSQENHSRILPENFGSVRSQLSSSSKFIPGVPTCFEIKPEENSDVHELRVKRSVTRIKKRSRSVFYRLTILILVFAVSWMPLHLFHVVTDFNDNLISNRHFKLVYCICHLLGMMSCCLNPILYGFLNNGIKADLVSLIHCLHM
Kind of assay: Agonist activity at human neuropeptide Y Y5 receptor expressed in COS-7 cells cotransfected with chimeric Gi/q protein assessed as inositol phosphate accumulation at 1 uM after 2 hrs by anion exchange chromatography. The format is functional, cell-based. The method in brief: as §1

The target in assay [6] is T5, Neuropeptide Y receptor type 2 (Homo sapiens, UniProt P49146).
T5 sequence (P49146 whole entry): T3 sequence (whole entry)
Kind of assay: Agonist activity at human neuropeptide Y Y2 receptor expressed in COS-7 cells cotransfected with chimeric Gi/q protein assessed as inositol phosphate accumulation after 2 hrs by anion exchange chromatography. The format is functional, cell-based. The method in brief: as §2

Assay [7] addresses T1, Growth hormone secretagogue receptor type 1. Kind of assay: Inverse agonist activity at human GHSR1a receptor expressed in COS-7 cells assessed as inositol phosphate accumulation after 2 hrs by anion exchange chromatography. The assay is classed as functional, cell-based.
Assay [8] shares this target. Kind of assay: Displacement of [125I]ghrelin from human eYFP-fused ghrelin receptor expressed in COS7 cells after 75 mins by competitive receptor binding assay. The format is cell-based, COS-7. As to conditions: cos-7.
Assay [9] has as its target T5, Neuropeptide Y receptor type 2. As to the kind of experiment: Displacement of [125I]PYY from human neuropeptide Y Y2 receptor expressed in HEK293 cells cotransfected with eYFP fusion protein after 2 hrs by competitive receptor binding assay. The assay is classed as cell-based. As to conditions: hek293. The method in brief: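 Competitive binding against 125I-PYY in HEK-293 cells stably expressing human Y2 receptor; concentration-response curves.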

T1 sequence (Q92847 whole entry): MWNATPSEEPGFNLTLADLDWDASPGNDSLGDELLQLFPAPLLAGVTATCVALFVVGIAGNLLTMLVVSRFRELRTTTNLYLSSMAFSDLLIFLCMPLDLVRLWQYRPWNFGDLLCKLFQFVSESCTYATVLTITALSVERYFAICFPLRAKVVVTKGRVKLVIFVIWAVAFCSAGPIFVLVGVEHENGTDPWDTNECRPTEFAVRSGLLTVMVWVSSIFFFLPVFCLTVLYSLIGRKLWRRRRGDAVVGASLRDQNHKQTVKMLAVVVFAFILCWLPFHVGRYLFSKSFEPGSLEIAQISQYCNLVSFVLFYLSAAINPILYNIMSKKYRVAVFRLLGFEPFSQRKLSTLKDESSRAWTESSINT
Chain of Neuropeptide Y receptor type 4 (Homo sapiens) (P50391 whole entry): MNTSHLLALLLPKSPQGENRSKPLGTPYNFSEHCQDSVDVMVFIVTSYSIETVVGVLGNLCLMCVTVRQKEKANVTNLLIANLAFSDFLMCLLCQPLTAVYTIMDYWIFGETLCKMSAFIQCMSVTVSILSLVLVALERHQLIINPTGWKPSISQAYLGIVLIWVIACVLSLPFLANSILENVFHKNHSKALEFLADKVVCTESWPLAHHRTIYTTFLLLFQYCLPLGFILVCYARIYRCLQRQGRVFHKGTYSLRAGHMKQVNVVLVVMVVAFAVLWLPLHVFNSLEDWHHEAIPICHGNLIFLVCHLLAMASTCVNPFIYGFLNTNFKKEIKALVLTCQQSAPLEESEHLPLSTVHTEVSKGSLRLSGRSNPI

As to `CC(C)C[C@H](NC(=O)[C@@H](Cc1c[nH]c2ccccc12)NC(=O)[C@H](Cc1ccccc1)NC(=O)[C@H](Cc1cccc2ccccc12)NC(=O)[C@@H](N)CCCCN)C(=O)N[C@@H](CCC(N)=O)C(=O)O`, in [1], the Efficacy is 92%.

Regarding `CC(=O)NC(CNC(=O)CCC(=O)N[C@@H](CCCCN)C(=O)N[C@@H](CCCCN)C(=O)N[C@@H](Cc1cccc2ccccc12)C(=O)N[C@@H](Cc1ccccc1)C(=O)N[C@H](Cc1c[nH]c2ccccc12)C(=O)N[C@@H](CC(C)C)C(=O)N[C@@H](CC(C)C)C(N)=O)C(=O)N[C@@H](CC(C)C)C(=O)N[C@@H](CCCNC(=N)N)C(=O)N[C@@H](Cc1cnc[nH]1)C(=O)N[C@@H](Cc1ccc(O)cc1)C(=O)N[C@@H](CC(C)C)C(=O)N[C@@H](CC(N)=O)C(=O)N[C@@H](CC(C)C)C(=O)N[C@@H](CC(C)C)C(=O)N[C@H](C(=O)N[C@@H](CCCNC(=N)N)C(=O)N[C@@H](CCC(N)=O)C(=O)N[C@@H](CCCNC(=N)N)C(=O)N[C@@H](Cc1ccc(O)cc1)C(N)=O)[C@@H](C)O` (some centres undefined), the Efficacy is under 25% in [2]; 82% in [3]; under 25% in assay [4]; 33% in assay [5]; 78% in [1].

With `CC(C)C[C@H](NC(=O)[C@H](CC(C)C)NC(=O)[C@@H](Cc1c[nH]c2ccccc12)NC(=O)[C@H](Cc1ccccc1)NC(=O)[C@@H](Cc1cccc2ccccc12)NC(=O)[C@H](CCCCN)NC(=O)[C@H](CCCCN)NC(=O)CCC(=O)O)C(N)=O`, the EC50 in assay [6] (cos-7) was over 1000 nM; in [7] (cos-7) it was 60.2 nM.

For `CC(C)C[C@H](NC(=O)[C@@H](Cc1c[nH]c2ccccc12)NC(=O)[C@H](Cc1ccccc1)NC(=O)[C@@H](Cc1cccc2ccccc12)NC(=O)[C@@H](N)CCCCN)C(=O)N[C@@H](CCC(N)=O)C(=O)O`, the figures for the EC50 in [6] (cos-7) and in assay [7] (cos-7) were over 1000 nM and 70.2 nM, respectively.

Regarding `CC(C)C[C@H](NC(=O)[C@H](CC(C)C)NC(=O)[C@@H](Cc1c[nH]c2ccccc12)NC(=O)[C@H](Cc1ccccc1)NC(=O)[C@@H](Cc1cccc2ccccc12)NC(=O)[C@H](CCCCN)NC(=O)CCC(=O)O)C(N)=O`, the EC50 is over 1000 nM in [6] (cos-7) and 29 nM in [7] (cos-7).

For `CC(C)C[C@H](NC(=O)[C@@H](Cc1c[nH]c2ccccc12)NC(=O)[C@H](Cc1ccccc1)NC(=O)[C@@H](Cc1cccc2ccccc12)NC(=O)[C@@H](N)CCCCN)C(=O)N[C@@H](CC(N)=O)C(=O)O`, the EC50 in [7] (cos-7) came to 189 nM.

Take `CC(C)C[C@H](NC(=O)[C@H](CC(C)C)NC(=O)[C@@H](Cc1c[nH]c2ccccc12)NC(=O)[C@H](Cc1ccccc1)NC(=O)[C@H](Cc1cccc2ccccc12)NC(=O)[C@H](CCCCN)NC(=O)[C@H](CCCCN)NC(=O)CCC(=O)O)C(N)=O`: the Efficacy in [1] was 84%.

As for `CC(=O)NC(CN)C(=O)N[C@@H](CC(C)C)C(=O)N[C@@H](CCCNC(=N)N)C(=O)N[C@@H](Cc1cnc[nH]1)C(=O)N[C@@H](Cc1ccc(O)cc1)C(=O)N[C@@H](CC(C)C)C(=O)N[C@@H](CC(N)=O)C(=O)N[C@@H](CC(C)C)C(=O)N[C@@H](CC(C)C)C(=O)N[C@H](C(=O)N[C@@H](CCCNC(=N)N)C(=O)N[C@@H](CCC(N)=O)C(=O)N[C@@H](CCCNC(=N)N)C(=O)N[C@@H](Cc1ccc(O)cc1)C(N)=O)[C@@H](C)O` (some centres undefined) (Ac-[ξDap]LRHYLNLLTRQRY-NH2), in [6], the EC50 was 0.4 nM. Besides, in assay [3], the Efficacy worked out at 77%.

With `CC(=O)N[C@@H](CCCCNC(=O)CCNC(=O)[C@H](CC(N)=O)NC(=O)[C@H](CC(C)C)NC(=O)[C@@H](Cc1c[nH]c2ccccc12)NC(=O)[C@H](Cc1ccccc1)NC(=O)[C@@H](Cc1cccc2ccccc12)NC(=O)[C@@H](N)CCCCN)C(=O)N[C@@H](CC(C)C)C(=O)N[C@@H](CCCNC(=N)N)C(=O)N[C@@H](Cc1cnc[nH]1)C(=O)N[C@@H](Cc1ccc(O)cc1)C(=O)N[C@@H](CC(C)C)C(=O)N[C@@H](CC(N)=O)C(=O)N[C@@H](CC(C)C)C(=O)N[C@@H](CC(C)C)C(=O)N[C@H](C(=O)N[C@@H](CCCNC(=N)N)C(=O)N[C@@H](CCC(N)=O)C(=O)N[C@@H](CCCNC(=N)N)C(=O)N[C@@H](Cc1ccc(O)cc1)C(N)=O)[C@@H](C)O`, the EC50 in assay [7] came out at 331 nM. The Efficacy in [1] worked out at 74%.

Consider `CC(=O)N[C@@H](CCCCN)C(=O)N[C@@H](CC(C)C)C(=O)N[C@@H](CCCNC(=N)N)C(=O)N[C@@H](Cc1cnc[nH]1)C(=O)N[C@@H](Cc1ccc(O)cc1)C(=O)N[C@@H](CC(C)C)C(=O)N[C@@H](CC(N)=O)C(=O)N[C@@H](CC(C)C)C(=O)N[C@@H](CC(C)C)C(=O)N[C@H](C(=O)N[C@@H](CCCNC(=N)N)C(=O)N[C@@H](CCC(N)=O)C(=O)N[C@@H](CCCNC(=N)N)C(=O)N[C@@H](Cc1ccc(O)cc1)C(N)=O)[C@@H](C)O` (Ac-KLRHYLNLLTRQRY-NH2), for which the EC50 in [6] is 0.5 nM; in assay [7], over 1000 nM. The Efficacy in [3] came out at 68%.

With `CC(=O)N[C@@H](CCCCNC(=O)CCCCCNC(=O)[C@H](CC(N)=O)NC(=O)[C@H](CC(C)C)NC(=O)[C@@H](Cc1c[nH]c2ccccc12)NC(=O)[C@H](Cc1ccccc1)NC(=O)[C@@H](Cc1cccc2ccccc12)NC(=O)[C@@H](N)CCCCN)C(=O)N[C@@H](CC(C)C)C(=O)N[C@@H](CCCNC(=N)N)C(=O)N[C@@H](Cc1cnc[nH]1)C(=O)N[C@@H](Cc1ccc(O)cc1)C(=O)N[C@@H](CC(C)C)C(=O)N[C@@H](CC(N)=O)C(=O)N[C@@H](CC(C)C)C(=O)N[C@@H](CC(C)C)C(=O)N[C@H](C(=O)N[C@@H](CCCNC(=N)N)C(=O)N[C@@H](CCC(N)=O)C(=O)N[C@@H](CCCNC(=N)N)C(=O)N[C@@H](Cc1ccc(O)cc1)C(N)=O)[C@@H](C)O`, in assay [7], the EC50 was determined as 267 nM. The Efficacy in assay [1] worked out at 64%.

On to `CC(=O)N[C@@H](CNC(=O)CCC(=O)N[C@@H](CCCCN)C(=O)N[C@@H](CCCCN)C(=O)N[C@H](Cc1cccc2ccccc12)C(=O)N[C@@H](Cc1ccccc1)C(=O)N[C@H](Cc1c[nH]c2ccccc12)C(=O)N[C@@H](CC(C)C)C(=O)N[C@@H](CC(C)C)C(N)=O)C(=O)N[C@@H](CC(C)C)C(=O)N[C@@H](CCCNC(=N)N)C(=O)N[C@@H](Cc1cnc[nH]1)C(=O)N[C@@H](Cc1ccc(O)cc1)C(=O)N[C@@H](CC(C)C)C(=O)N[C@@H](CC(N)=O)C(=O)N[C@@H](CC(C)C)C(=O)N[C@@H](CC(C)C)C(=O)N[C@H](C(=O)N[C@@H](CCCNC(=N)N)C(=O)N[C@@H](CCC(N)=O)C(=O)N[C@@H](CCCNC(=N)N)C(=O)N[C@@H](Cc1ccc(O)cc1)C(N)=O)[C@@H](C)O`, for which the EC50 is 2 nM in assay [6] (cos-7) and 110 nM in [7] (cos-7). Besides, the half-maximal inhibitory concentration (IC50) amounted to 70.4 nM in [8] and 9.7 nM in assay [9].

For `CC(C)C[C@H](NC(=O)[C@H](CC(C)C)NC(=O)[C@@H](Cc1c[nH]c2ccccc12)NC(=O)[C@H](Cc1ccccc1)NC(=O)[C@H](Cc1cccc2ccccc12)NC(=O)[C@H](CCCCN)NC(=O)CCC(=O)O)C(N)=O`, the Efficacy in assay [1] worked out at 88%.

With `CC(C)C[C@H](NC(=O)[C@@H](Cc1c[nH]c2ccccc12)NC(=O)[C@H](Cc1ccccc1)NC(=O)[C@H](Cc1cccc2ccccc12)NC(=O)[C@@H](N)CCCCN)C(=O)N[C@@H](CC(N)=O)C(=O)O`, in [1], the Efficacy is 86%.
